# Results reported in article PMC8542630 (Cell chemical biology, 2021).
# Read-outs that look alike come from different tables or passages of the source.
# Tests used:
# [1] = target: GFP-Sc-Dyn V2391S/M2732S (AAA3_V-S/AAA4_M-S) (Saccharomyces cerevisiae, UniProt P36022, M2732S/V2391S); assay: Microscale thermophoresis; type: binding; conditions: read-out: EC50, AMPPNP binding to AAA3_V-S/AAA4_M-S (MST); mean ± 95% CI, n=3
# GFP-Sc-Dyn [2] = target: T1, GFP-Sc-Dyn (Saccharomyces cerevisiae, UniProt P36022); assay: Microscale thermophoresis; type: binding, S. cerevisiae
# Hs-dynein 1 [3] = target: T2, Hs-dynein 1 (Homo sapiens, UniProt Q14204); conditions: ref Steinman et al., 2017; cited from earlier work
# Hs-dynein 1 [4] = target: T2, Hs-dynein 1; conditions: read-out: IC50, inhibition of Hs-dynein 1; ref Steinman et al., 2017; cited from earlier work
# GFP-Sc-Dyn [5] = target: T1, GFP-Sc-Dyn; assay: Microtubule gliding assay; type: biochemical, S. cerevisiae; conditions: 25 μM compound
# Sc-Dyn-lyso [6] = target: T3, Sc-Dyn-lyso (Saccharomyces cerevisiae, UniProt P36022); assay: Microscale thermophoresis; type: binding, S. cerevisiae; conditions: n=2, negative control
# T3 sequence (P36022 1758-2992 limits assumed): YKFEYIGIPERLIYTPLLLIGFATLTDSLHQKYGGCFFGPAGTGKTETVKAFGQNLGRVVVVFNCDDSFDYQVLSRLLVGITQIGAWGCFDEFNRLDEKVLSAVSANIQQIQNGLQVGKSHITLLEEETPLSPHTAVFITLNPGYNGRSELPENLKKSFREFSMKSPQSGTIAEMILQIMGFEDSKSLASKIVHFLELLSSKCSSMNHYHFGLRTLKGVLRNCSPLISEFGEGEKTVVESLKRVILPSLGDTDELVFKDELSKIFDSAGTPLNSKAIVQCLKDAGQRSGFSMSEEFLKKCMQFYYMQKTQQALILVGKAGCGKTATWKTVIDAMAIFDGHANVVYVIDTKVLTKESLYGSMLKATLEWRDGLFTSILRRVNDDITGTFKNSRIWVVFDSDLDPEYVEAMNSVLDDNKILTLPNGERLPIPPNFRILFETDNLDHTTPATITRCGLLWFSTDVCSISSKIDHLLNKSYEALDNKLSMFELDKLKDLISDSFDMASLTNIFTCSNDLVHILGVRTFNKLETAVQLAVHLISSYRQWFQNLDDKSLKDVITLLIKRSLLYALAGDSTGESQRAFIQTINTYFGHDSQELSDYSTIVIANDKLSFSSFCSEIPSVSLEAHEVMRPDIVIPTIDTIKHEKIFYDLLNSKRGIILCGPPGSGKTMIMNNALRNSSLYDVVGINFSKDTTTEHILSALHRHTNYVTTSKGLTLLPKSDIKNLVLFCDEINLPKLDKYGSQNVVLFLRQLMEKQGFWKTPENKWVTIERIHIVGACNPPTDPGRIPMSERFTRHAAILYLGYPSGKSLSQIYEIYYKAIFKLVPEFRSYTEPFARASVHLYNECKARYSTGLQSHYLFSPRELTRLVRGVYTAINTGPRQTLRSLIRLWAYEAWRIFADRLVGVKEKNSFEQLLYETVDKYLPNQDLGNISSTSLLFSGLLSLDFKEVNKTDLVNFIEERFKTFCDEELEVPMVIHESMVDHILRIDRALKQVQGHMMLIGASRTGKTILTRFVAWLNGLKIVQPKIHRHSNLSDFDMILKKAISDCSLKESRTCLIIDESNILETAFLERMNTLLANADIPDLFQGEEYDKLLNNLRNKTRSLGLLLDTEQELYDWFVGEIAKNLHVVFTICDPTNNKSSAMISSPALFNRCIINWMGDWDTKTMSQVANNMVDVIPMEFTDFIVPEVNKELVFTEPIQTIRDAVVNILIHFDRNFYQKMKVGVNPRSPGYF
# T3 sequence (P36022 3301-4092 limits assumed): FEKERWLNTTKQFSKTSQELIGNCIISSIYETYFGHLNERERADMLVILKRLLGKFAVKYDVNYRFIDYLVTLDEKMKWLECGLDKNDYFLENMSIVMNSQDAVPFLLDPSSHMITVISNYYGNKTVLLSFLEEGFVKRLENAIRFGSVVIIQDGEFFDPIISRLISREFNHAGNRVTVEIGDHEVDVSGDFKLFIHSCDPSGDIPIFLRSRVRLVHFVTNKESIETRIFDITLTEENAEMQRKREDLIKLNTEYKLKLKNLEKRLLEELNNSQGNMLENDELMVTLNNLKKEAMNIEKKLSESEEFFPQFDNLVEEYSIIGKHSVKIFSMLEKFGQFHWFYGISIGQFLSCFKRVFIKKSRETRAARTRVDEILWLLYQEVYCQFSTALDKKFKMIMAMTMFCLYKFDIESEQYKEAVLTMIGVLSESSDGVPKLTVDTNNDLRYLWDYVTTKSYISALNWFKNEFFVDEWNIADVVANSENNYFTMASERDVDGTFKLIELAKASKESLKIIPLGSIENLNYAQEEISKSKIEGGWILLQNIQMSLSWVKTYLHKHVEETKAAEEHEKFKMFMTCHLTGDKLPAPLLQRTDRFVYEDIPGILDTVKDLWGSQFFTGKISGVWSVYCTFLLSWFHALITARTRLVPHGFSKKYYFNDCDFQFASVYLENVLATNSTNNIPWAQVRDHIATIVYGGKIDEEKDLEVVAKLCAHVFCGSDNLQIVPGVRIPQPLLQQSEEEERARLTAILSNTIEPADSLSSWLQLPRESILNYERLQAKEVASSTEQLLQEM
# Hs-dynein 1 [7] = target: T2, Hs-dynein 1; assay: Radioactive ATPase assay, basal ATPase activity of Hs-dynein 1; type: biochemical; conditions: for Inhibition of Hs-dynein 1 basal ATPase activity (in words): compounds tested at 20 μM, 1 mM MgATP, no microtubules, n=2
# Summary of the method: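 Hs-dynein 1 motor construct (N-terminal His6, aa 1320–4646) at 30 nM, without microtubules. Radioactive ATPase reaction ran for 45 min with test compound. Percent inhibition was obtained by normalising the ATPase rate with compound to DMSO control.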
# Sc-DynGST = Sc-DynGST (Saccharomyces cerevisiae, UniProt P36022); assay: Single-molecule motility assay; type: biochemical, S. cerevisiae; conditions: single-molecule
# Hs-FIGL1 = target: T4, Hs-FIGL1 (Homo sapiens, UniProt Q6PIW4); assay: NADH-coupled steady-state ATPase assay, Hs-FIGL1; type: biochemical, H. sapiens; conditions: read-out: Inhibition of ATPase activity, Hs-FIGL1
# T4 sequence (Q6PIW4 288-674): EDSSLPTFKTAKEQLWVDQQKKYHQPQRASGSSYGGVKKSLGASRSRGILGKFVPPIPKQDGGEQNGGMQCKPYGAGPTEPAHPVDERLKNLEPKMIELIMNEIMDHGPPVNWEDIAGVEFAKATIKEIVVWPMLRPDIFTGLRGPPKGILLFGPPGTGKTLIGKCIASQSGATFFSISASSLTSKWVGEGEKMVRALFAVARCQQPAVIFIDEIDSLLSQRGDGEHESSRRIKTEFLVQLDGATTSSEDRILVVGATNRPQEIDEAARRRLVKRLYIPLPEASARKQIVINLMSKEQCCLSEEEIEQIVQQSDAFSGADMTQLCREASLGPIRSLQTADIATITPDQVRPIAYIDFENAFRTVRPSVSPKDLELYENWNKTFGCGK
# Summary of the method: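 Recombinant Hs-FIGL1 (50 nM; E. coli-expressed) in 25 mM Na-MES pH 6.5, 70 mM KOAc, 20 mM (NH4)2SO4, 5 mM Mg(OAc)2, 1 mM TCEP, 0.01% Triton X-100, with NADH/PEP/pyruvate kinase/lactate dehydrogenase coupling system. Protein preincubated 10 min at RT with test compound, then MgATP added. NADH fluorescence (ex 340, em 440 nm) slope converted to ATPase rate with an ADP standard curve.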
# Dm-spastin = Dm-spastin (Drosophila melanogaster, UniProt Q8I0P1, DEL311-372); assay: NADH-coupled steady-state ATPase assay, Dm-spastin; type: biochemical, D. melanogaster; conditions: 20 μM, 1 mM MgATP
# Xl-katanin = Xl-katanin (Xenopus laevis, UniProt Q9PUL2); assay: NADH-coupled steady-state ATPase assay, Xl-katanin; type: biochemical, X. laevis; conditions: 20 μM, 1 mM MgATP
# Summary of the method: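 Recombinant Xl-katanin (50 nM; E. coli, MBP-trap, MonoQ and gel filtration) in 25 mM K-HEPES pH 7.5, 70 mM KCl, 20 mM (NH4)2SO4, 5 mM MgCl2, 2.5 mM DTT, 0.01% Triton X-100 plus NADH-coupled regeneration mix. After 10 min RT preincubation with test compound, MgATP started the reaction. The fluorescence decrease rate (340/440 nm) was converted to ATPase rate using an ADP standard curve.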
# Hs-dynein 1 [8] = target: T2, Hs-dynein 1; assay: Radioactive ATPase assay, microtubule-stimulated ATPase activity of Hs-dynein 1; type: biochemical
# Summary of the method: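 Radioactive ATPase assay with Hs-dynein 1 (His6, aa 1320–4646; 30 nM) in the presence of microtubules. Reaction time was 45 min, and rates with test compound were normalised to DMSO control.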
# Sc-Dyn-lyso [9] = target: Sc-Dyn-lyso (Saccharomyces cerevisiae, UniProt P36022); assay: NADH-coupled steady-state ATPase assay, Sc-Dyn-lyso; type: biochemical, S. cerevisiae
# Summary of the method: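 Ten-dose DMSO serial dilution of test compound (stock top 4 mM) was preincubated 10 min at RT. MgATP (10 mM stock) started the reaction, and NADH fluorescence slopes were converted via an ADP standard curve.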
# GFP-Sc-Dyn [10] = target: T1, GFP-Sc-Dyn; assay: NADH-coupled steady-state ATPase assay, GFP-Sc-Dyn basal ATPase; type: biochemical, S. cerevisiae
# Mm-VCP/p97 = Mm-VCP/p97 (Mus musculus, UniProt Q01853); assay: NADH-coupled steady-state ATPase assay, Mm-VCP/p97; type: biochemical, M. musculus; conditions: 20 μM, 1 mM MgATP
# Chain of Mm-VCP/p97 (Q01853 whole entry): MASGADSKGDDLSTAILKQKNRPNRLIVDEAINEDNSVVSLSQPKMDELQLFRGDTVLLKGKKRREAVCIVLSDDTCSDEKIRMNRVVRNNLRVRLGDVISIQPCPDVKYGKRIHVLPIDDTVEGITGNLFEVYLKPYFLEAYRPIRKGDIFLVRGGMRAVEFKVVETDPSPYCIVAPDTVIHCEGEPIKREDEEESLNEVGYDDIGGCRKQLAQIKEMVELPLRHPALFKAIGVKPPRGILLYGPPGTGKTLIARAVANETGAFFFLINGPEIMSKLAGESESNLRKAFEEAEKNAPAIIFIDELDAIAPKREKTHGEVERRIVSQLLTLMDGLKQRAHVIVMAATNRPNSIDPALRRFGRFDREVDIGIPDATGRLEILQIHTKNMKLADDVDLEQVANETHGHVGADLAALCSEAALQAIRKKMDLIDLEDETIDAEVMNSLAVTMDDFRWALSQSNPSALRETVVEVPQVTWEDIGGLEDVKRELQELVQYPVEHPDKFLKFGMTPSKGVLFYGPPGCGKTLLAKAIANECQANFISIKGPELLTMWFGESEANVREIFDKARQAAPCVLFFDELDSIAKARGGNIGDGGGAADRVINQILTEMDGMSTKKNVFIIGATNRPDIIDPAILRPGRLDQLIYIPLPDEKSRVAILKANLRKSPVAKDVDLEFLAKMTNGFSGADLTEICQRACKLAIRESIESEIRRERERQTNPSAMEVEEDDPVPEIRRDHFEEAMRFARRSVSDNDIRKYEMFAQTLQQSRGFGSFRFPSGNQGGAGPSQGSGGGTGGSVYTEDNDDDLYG
# Chain of Sc-DynGST (P36022 1219-4092 limits assumed): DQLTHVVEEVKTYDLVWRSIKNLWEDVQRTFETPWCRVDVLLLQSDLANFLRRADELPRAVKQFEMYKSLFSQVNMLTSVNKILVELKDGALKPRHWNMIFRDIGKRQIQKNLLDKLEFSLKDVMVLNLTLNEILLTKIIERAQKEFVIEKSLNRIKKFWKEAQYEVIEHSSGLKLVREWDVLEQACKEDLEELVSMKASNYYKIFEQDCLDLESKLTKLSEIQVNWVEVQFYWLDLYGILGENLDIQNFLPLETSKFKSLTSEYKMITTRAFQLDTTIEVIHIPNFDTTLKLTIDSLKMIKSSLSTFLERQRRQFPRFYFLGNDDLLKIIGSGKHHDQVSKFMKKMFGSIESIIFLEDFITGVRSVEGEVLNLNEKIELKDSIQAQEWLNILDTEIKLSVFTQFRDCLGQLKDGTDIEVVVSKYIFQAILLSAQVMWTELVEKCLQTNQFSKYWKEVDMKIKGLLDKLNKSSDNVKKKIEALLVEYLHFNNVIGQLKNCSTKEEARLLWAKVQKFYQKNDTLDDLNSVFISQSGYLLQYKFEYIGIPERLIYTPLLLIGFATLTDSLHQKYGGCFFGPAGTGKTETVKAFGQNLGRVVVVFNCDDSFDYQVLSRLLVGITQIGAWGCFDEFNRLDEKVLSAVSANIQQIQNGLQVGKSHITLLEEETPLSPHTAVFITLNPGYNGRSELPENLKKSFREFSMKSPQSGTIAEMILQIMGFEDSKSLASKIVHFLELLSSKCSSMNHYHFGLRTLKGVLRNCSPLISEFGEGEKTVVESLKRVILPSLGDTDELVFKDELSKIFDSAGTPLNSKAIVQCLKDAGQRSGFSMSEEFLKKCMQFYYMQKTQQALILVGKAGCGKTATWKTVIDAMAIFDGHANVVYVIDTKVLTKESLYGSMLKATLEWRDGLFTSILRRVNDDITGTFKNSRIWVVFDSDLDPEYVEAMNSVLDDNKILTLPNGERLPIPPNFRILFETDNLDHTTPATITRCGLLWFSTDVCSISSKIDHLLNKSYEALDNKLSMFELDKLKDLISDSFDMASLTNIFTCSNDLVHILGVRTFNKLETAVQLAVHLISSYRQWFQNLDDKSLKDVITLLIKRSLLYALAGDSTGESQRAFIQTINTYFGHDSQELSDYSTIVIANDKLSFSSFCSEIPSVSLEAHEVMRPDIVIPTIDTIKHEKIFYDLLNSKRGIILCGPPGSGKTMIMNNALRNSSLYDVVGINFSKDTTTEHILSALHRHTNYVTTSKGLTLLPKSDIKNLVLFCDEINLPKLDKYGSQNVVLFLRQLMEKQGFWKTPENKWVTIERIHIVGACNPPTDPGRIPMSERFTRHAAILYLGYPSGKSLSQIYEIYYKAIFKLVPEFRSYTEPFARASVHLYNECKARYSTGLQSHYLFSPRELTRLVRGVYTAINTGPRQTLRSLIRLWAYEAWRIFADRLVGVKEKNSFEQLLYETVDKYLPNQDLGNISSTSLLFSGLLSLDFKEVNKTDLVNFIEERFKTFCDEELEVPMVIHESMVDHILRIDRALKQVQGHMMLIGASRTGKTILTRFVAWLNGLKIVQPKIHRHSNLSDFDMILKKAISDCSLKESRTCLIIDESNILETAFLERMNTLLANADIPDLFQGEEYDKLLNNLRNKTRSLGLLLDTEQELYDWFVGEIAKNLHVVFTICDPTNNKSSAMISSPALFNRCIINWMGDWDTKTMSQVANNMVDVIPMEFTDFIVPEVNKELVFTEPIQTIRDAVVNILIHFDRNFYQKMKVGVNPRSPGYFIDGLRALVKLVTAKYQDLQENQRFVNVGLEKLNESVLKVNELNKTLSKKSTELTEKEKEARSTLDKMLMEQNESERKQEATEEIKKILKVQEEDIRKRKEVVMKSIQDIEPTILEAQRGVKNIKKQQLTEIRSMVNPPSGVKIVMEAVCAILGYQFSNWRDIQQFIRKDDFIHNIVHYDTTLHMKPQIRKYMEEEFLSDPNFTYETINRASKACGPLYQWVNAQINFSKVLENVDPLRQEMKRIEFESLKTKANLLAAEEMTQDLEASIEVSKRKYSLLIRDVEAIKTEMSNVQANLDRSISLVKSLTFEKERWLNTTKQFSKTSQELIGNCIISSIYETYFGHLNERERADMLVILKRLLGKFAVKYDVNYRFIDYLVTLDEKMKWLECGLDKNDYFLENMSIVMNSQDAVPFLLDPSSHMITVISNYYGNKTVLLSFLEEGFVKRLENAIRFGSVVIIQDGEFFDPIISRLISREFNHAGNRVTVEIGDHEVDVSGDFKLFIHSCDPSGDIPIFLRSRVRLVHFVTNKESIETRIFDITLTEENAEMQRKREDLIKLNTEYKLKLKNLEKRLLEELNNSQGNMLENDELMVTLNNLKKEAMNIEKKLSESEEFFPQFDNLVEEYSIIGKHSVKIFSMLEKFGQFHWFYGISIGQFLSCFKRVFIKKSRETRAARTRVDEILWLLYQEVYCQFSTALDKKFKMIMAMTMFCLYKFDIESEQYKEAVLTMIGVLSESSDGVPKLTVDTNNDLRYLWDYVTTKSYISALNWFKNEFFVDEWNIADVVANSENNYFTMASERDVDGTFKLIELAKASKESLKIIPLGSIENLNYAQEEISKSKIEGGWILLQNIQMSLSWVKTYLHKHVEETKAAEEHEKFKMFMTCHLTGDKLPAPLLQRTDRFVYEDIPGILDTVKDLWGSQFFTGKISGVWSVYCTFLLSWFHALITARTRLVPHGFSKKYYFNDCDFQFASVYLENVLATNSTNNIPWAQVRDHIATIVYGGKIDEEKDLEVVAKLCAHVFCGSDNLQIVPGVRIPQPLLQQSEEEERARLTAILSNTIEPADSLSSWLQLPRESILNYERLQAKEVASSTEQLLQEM
# T1 sequence (P36022 1219-4092): as the sequence (P36022 1219-4092 limits assumed) above
# Chain of Xl-katanin (Q9PUL2 whole entry): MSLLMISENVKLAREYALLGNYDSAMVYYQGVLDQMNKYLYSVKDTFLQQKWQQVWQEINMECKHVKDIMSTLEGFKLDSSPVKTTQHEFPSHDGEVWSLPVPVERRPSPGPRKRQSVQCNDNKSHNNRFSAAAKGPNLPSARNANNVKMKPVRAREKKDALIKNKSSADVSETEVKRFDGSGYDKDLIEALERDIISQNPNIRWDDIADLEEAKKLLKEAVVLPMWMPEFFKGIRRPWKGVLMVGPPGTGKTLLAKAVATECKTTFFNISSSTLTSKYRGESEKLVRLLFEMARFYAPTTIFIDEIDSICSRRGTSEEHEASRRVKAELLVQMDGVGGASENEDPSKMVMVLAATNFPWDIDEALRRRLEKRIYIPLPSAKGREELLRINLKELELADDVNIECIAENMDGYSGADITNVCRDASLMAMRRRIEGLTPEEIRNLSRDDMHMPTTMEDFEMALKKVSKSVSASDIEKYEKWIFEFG
# Chain of GFP-Sc-Dyn V2391S/M2732S (AAA3_V-S/AAA4_M-S) (P36022 1219-4092 V2391S/M2732S): as the sequence (P36022 1219-4092 limits assumed) above, with V1173S, M1514S counted along it
structure (smiles),measurement,setting,value
"Nc1ncnc2c1ncn2[C@@H]1O[C@H](COP(=O)(O)OP(=O)(O)NP(=O)(O)O)[C@@H](O)[C@H]1O [AMPPNP, adenylyl imidodiphosphate, reference compound]",EC50,[1],180 ± 78 µM
same,EC50,"GFP-Sc-Dyn [2]; read-out: EC50, AMPPNP binding to GFP-Sc-Dyn (MST), mean ± 95% CI, n=3, 60% MST power",25 ± 20 µM
"N#CC(=C(O)c1ccc(Cl)cc1Cl)c1nc2cc(Cl)ccc2c(=O)[nH]1 [compound 1, ciliobrevin D]",Inhibition of dynein's basal ATPase activity (in words),Hs-dynein 1 [3],does not
"N#Cc1c(C2(c3ccc(Cl)cc3)CC2)nn2c1[nH]c(=O)c1cc(I)ccc12 [compound 2, dynapyrazole-A]",IC50,Hs-dynein 1 [4],~10 µM
"COc1c[nH]c2c(C#N)c(C3(c4ccc(Cl)cc4)CC3)nn2c1=O [compound 6, 2-[1-(4-chlorophenyl)cyclopropyl]-6-methoxy-7-oxo-4H-pyrazolo[1,5-a]pyrimidine-3-carbonitrile]",Effect on microtubule gliding (in words),GFP-Sc-Dyn [5],comparable to DMSO
same,"Microtubule gliding velocity, 30 minutes after treatment","GFP-Sc-Dyn [5]; 1% DMSO, 1 mM Mg-ATP, mean ± SD",66 ± 21
same,"Binding to Sc-Dyn-lyso (MST, in words)",Sc-Dyn-lyso [6],did not bind
same,Inhibition of Hs-dynein 1 basal ATPase activity (in words),Hs-dynein 1 [7],does not inhibit
same,Effect on landing rate (in words),Sc-DynGST,not sensitive
same,Effect on dynein processivity (run length) (in words),Sc-DynGST; 0-50 μM compound,not sensitive
same,Effect on dynein velocity (in words),Sc-DynGST; 0-50 μM compound,not sensitive
same,"Binding to GFP-Sc-Dyn (MST, in words)",GFP-Sc-Dyn [2]; control compound,could not detect binding
"N#Cc1c(C2(c3ccc(Cl)cc3)CC2)nn2c(=O)c(Oc3ccccc3Cl)c[nH]c12 [compound 13, 6-(2-chlorophenoxy)-2-[1-(4-chlorophenyl)cyclopropyl]-7-oxo-4H-pyrazolo[1,5-a]pyrimidine-3-carbonitrile]",Inhibition of Hs-dynein 1 basal ATPase activity (in words),Hs-dynein 1 [7],less active
"COc1cccc(Oc2c[nH]c3c(C#N)c(C4(c5ccc(Cl)cc5)CC4)nn3c2=O)c1 [compound 16, 2-[1-(4-chlorophenyl)cyclopropyl]-6-(3-methoxyphenoxy)-7-oxo-4H-pyrazolo[1,5-a]pyrimidine-3-carbonitrile]",Inhibition of Hs-dynein 1 basal ATPase activity (in words),Hs-dynein 1 [7],less active
"N#Cc1c(C2(c3ccc(Cl)cc3)CC2)nn2c(=O)c(Oc3ccc(Cl)cc3)c[nH]c12 [compound 17, 6-(4-chlorophenoxy)-2-(1-(4-chlorophenyl)cyclopropyl)-7-oxo-4,7-dihydropyrazolo[1,5-a]pyrimidine-3-carbonitrile]",Inhibition of Hs-dynein 1 basal ATPase activity (in words),Hs-dynein 1 [7],less active
"N#Cc1c(C2(c3ccc(Cl)cc3)CC2)nn2c(=O)c(Oc3cccc(Cl)c3)c[nH]c12 [compound 19, 6-(3-chlorophenoxy)-2-[1-(4-chlorophenyl)cyclopropyl]-7-oxo-4H-pyrazolo[1,5-a]pyrimidine-3-carbonitrile]",inhibition at 20 µM,Hs-FIGL1,~85%
same,"Reduction of ATPase activity, Dm-spastin",Dm-spastin,< 25%
same,"Reduction of ATPase activity, Xl-katanin",Xl-katanin,< 25%
same,IC50,Hs-dynein 1 [8],~30 µM
same,IC50,Sc-Dyn-lyso [9],14 ± 4.9 µM
same,IC50,GFP-Sc-Dyn [10],10 ± 1.2 µM
same,IC50,Hs-dynein 1 [7],17 ± 2.3 µM
same,Inhibition of Hs-dynein 1 basal ATPase activity (in words),Hs-dynein 1 [7],most active
same,"Reduction of ATPase activity, Mm-VCP",Mm-VCP/p97,< 25%
